From PubChem BioAssay AID1046 (PCMD, 2008)
Out of some 220,000 compounds screened, about 560 (0.25%) were called active. Only a selection was taken, and actives are over-represented in it overall. Unmarked numbers belong to inactive results.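 The calls were made as follows: active = inhibition at or above 40%; inactive = inhibition below 40%.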

What follows are molecules tested against Prothrombin (Homo sapiens) (UniProt P00734) (assay: blockers of thrombin peptide substrate cleavage – biochemical, 1536-well, fluorogenic AMC substrate, counter-screen for coagulation protease inhibitor project, primary screen (AID 1046;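 also: 0% = enzyme with no compound and 100% = wells without enzyme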)). Settings: alpha-thrombin, Boc-VPR-AMC fluorogenic substrate cleavage; at 5 µM; hits give high values.
How it was run: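 System – human alpha-thrombin protein · Reagent – Boc-VPR-AMC substrate, 15 µM final · Compound – 5 µM single dose in 0.2% DMSO · Schedule – reaction at room temperature · Technique – AMC fluorescence at 355 nm excitation and 460 nm emission · Read-out basis – % inhibition relative to enzyme controls and enzyme-free blanks · Control set – no-compound enzyme wells and no-enzyme blanks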

Point of comparison: `O=C(Nn1cnnc1)c1ccc([N+](=O)[O-])cc1`, inhibition -7.16%. Against it:
- CCN(CC)C(=O)N(CC)Cc1ccccc1 — higher, -4.01%
- Cc1cc(C)n2nc(C(=O)N(C)C(c3ccccc3)c3ccccc3)nc2n1 — lower, -10.8%
- CCOc1cc(NC(=S)NCCCN(C)C)c(OCC)cc1NC(=O)C1CC1 — lower, -9.76%
- O=C1/C(=C\c2cccnc2)CN(Cc2ccccc2)C/C1=C\c1cccnc1 — higher, 10.5%
- O=C(c1[nH]ncc1-c1ccc(Cl)cc1)C1CO1 (configuration not stated) — higher, -4.22%
- CC(=O)OCCOCn1cnn2c(=O)c(Br)c(C)nc12 — higher, 0.26%
- CCOC(=O)c1c(NC(=O)C(C)Sc2c[nH]c3ccccc23)sc2c1CCC2 (configuration not stated) — higher, 1.33%
- Cc1nnc(SCC(=O)N2CCOCC2)[nH]c1=O — higher, -2.64%
- CC(=O)c1sc2nc(SCC(=O)N3CCCCC3)[nH]c(=O)c2c1C — higher, -2.78%
- CCNC(=S)NNC(=O)C1CCN(Cc2ccccc2)CC1 — higher, -3.23%
- Cc1ccc(C)n1NC(=O)c1ccc([N+](=O)[O-])cc1 — higher, -0.02%
- Cn1c(=O)c(=O)n(C)c2cc(S(=O)(=O)NCCN3CCN(c4ccccc4F)CC3)ccc21 — higher, -4.5%
- C=CCC(Nc1ccccc1)c1cccc(OC)c1OC (configuration not stated) — lower, -13%
- CC1COc2ccccc2N1S(=O)(=O)c1ccccc1 (configuration not stated) — higher, 4.45%
- Cc1ccccc1Cn1nc(C)c(NC(=O)C(F)(F)F)c1C — higher, -1.16%
- CCO[C@@H]1OC(C(=O)NC2CC2)=C[C@H](C)[C@H]1CCCO — higher, -5.9%
- COC(=O)c1cccc(NC(=O)CN2CCC(NC(=O)c3cc(OC)c(OC)c(OC)c3)CC2)c1 — higher, -1.04%
- CCCN(CCC)S(=O)(=O)c1ccc(C(=O)NNC(=O)c2cc(OC)c(OC)c(OC)c2)cc1 — higher, 2.82%
- CCCN(CCC)c1c([N+](=O)[O-])c(=O)oc2ccccc12 — higher, 0.93%
- COc1ccc(OC)c(-n2c(-c3ccn[nH]3)n[nH]c2=S)c1 — higher, -4.83%
- COCC(=O)Nc1cc(C(=O)OC)cc(C(=O)OC)c1 — higher, 0.93%
- CS(=O)(=O)n1nc(-c2ccccc2)nc1NCc1ccco1 — higher, -2.92%
- c1ccc(-c2nc(NCc3ccco3)c3ccccc3n2)cc1 — higher, 3.14%
- O=C(c1ccc(N2CCOCC2)c([N+](=O)[O-])c1)N1CCN(S(=O)(=O)c2cccs2)CC1 — higher, -1.14%
- c1ccc(CN=C2Nc3ccccc3CS2)nc1 — higher, -2.61%
- O=C(CSc1nc2ccccc2s1)Nc1ccc(C(=O)O)cc1 — higher, -1.16%
- CCn1cc(CNC(=O)c2cc([N+](=O)[O-])c(C)c([N+](=O)[O-])c2)cn1 — higher, -0.78%
- Cc1ccc(CN2CCN(Cc3cn(C)nc3-c3ccccc3)CC2CCO)o1 (configuration not stated) — higher, 0.78%
- Cc1ccc(S(=O)(=O)/N=C(/NC(=S)Nc2c(C)n(C)n(-c3ccccc3)c2=O)c2ccccc2)cc1 — higher, 3.47%
- Cc1cc(C)cc(N(CC(=O)Nc2c(C)n(C)n(-c3ccccc3)c2=O)S(C)(=O)=O)c1 — higher, 4.95%
- CC(=O)N/C(=C\c1ccc(F)cc1)C(=O)NC(Cc1ccccc1)C(=O)O (configuration not stated) — higher, -5.05%

For `O=C(CSc1nc2c(cnn2-c2ccc(F)cc2)c(=O)[nH]1)N1CCCCCC1`, the inhibition was 40.9% (active).
`O=C(Nc1cc2c3c(c1)C1CCCC1CN3CC1CCCC21)c1ccc([N+](=O)[O-])cc1` (configuration not stated) was tested, and the inhibition was 101% (active).
For `CCN1CCN(CC(=O)c2cc(OC)c(OC)c(OC)c2)CC1`, the inhibition was 45.6% (active).
With `O=C(Cc1ccccc1)n1nc(-c2ccccc2)nc1NCc1ccco1` the inhibition was 75.1% (active).
With `Cc1ccc(S(=O)(=O)CC(=O)Nc2c(C)n(C)n(-c3ccccc3)c2=O)cc1` the inhibition was 46.1% (active).
